Results: ChEMBL document CHEMBL1649109, “Antiparasitic activities and toxicities of individual enantiomers of the 8-aminoquinoline 8-[(4-amino-1-methylbutyl)amino]-6-methoxy-4-methyl-5-[3,4-dichlorophenoxy]quinoline succinate” (Antimicrob Agents Chemother, 2008)
Activity calls are given as the source filed them. The rule behind the calls is not given here.

Legend:
Canis familiaris [1] = assay: Toxicity in Beagle dog assessed as increase in methemoglobin level at 1.91 mg/kg/day, po after 2 days; type: organism-based, Canis lupus familiaris; set-up: route oral; settings: in vivo, 48 h
In short: (§1)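 Beagle dogs, one male and one female per enantiomer, given 0.64 mg/kg/day (0.5 mg/kg base) orally for 4 days. After a 5-week washout the same dogs received 1.91 mg/kg/day for 4 days. Methemoglobin sampled from days −6 to 36. Each dog's values are mean of duplicate determinations.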

Canis familiaris [2] = assay: Toxicity in Beagle dog assessed as increase in methemoglobin level at 1.91 mg/kg/day, po after 6 days; type: organism-based, Canis lupus familiaris; set-up: route oral; settings: in vivo, 144 h; in short: as §1
Plasmodium berghei [3] = assay: Antimalarial activity Plasmodium berghei KBG-173 infected in Swiss(CD-1) mouse assessed as increase in mean survival time over control at 2 mg/kg, po pretreated 1 day before infection
Plasmodium berghei [4] = assay: Antimalarial activity against Plasmodium berghei KBG-173 infected in Swiss(CD-1) mouse assessed as parasitemia at 0.25 mg/kg/day, po treated for 3 days measured on day 6
Plasmodium berghei [5] = assay: Antimalarial activity against Plasmodium berghei KBG-173 infected in Swiss(CD-1) mouse assessed as mean survival time at 0.25 mg/kg/day, po treated for 3 days; type: functional
In short: (§2)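 CD-1 mice, 5 weeks old, male or female, groups of five, infected with 5 × 10^4 P. berghei KBG-173 parasitized erythrocytes. Drug in 0.5% hydroxyethylcellulose/0.1% Tween 80, given orally once daily on days 3, 4 and 5 post-infection. Parasitemia from blood films on day +6. Read-out also includes increase in mean survival time over controls and survivors at day +34.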

Canis familiaris [6] = assay: Toxicity in Beagle dog assessed as increase in methemoglobin level at 1.91 mg/kg/day, po after 8 days; type: organism-based, Canis lupus familiaris; set-up: route oral; settings: in vivo, 192 h; in short: as §1
Plasmodium berghei [7] = assay: Antimalarial activity against Plasmodium berghei KBG-173 infected in Swiss(CD-1) mouse assessed as mean survival time at 1 mg/kg/day, po treated for 3 days; type: functional; in short: as §2
Plasmodium berghei [8] = assay: Antimalarial activity against Plasmodium berghei KBG-173 infected in Swiss(CD-1) mouse assessed as reduction in parasitemia at 4 mg/kg/day, po treated for 3 days measured on day 6; type: functional; set-up: scale not given: the % may be the effect or the level left; in short: as §2
Plasmodium berghei [9] = assay: Antimalarial activity Plasmodium berghei KBG-173 infected in Swiss(CD-1) mouse assessed as mean survival time at 2 mg/kg, po pretreated 2 days before infection; type: functional
In short: (§3)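 CD-1 mice, 5 weeks old, male or female, groups of five, infected with 5 × 10^4 P. berghei KBG-173 parasitized erythrocytes. One 2 mg/kg oral dose given on a single day, from day −3 to +2 relative to inoculation. Controls untreated. Read-out is increase in mean survival time over controls and number alive at day +30.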

Plasmodium berghei [10] = assay: Antimalarial activity Plasmodium berghei KBG-173 infected in Swiss(CD-1) mouse assessed as survival at 2 mg/kg, po pretreated 1 day before infection measured on day 30; type: functional, organism-based; set-up: dose 2 mg/kg; in short: as §3
Pneumocystis carinii [11] = assay: Antimicrobial activity against Pneumocystis carinii infected BALB/c mouse at 0.25 mg/kg/day, po after 21 days administered 4 weeks postinfection by Giemsa staining method; type: functional, organism-based
In short: (§4)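 Female BALB/c mice, 6-8 weeks, immunosuppressed with dexamethasone […] in drinking water, then inoculated transtracheally with 10^6 P. carinii. From 4 weeks post-inoculation, drug given in drinking water for 3 weeks, 10 mice/group, intake monitored. Lung impression smears stained with Giemsa or methenamine silver, read blinded. Graded 0-5 on a log scale; group mean ± SE.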

Leishmania donovani [12] = assay: Antileishmanial activity against Leishmania donovani HU3 infected in mouse assessed as inhibition of parasites in liver at 0.4 mg/kg/day, po treated for 5 days administered 7 days postinfection measured after 14 days post-infection; type: functional
In short: (§5)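 L. donovani HU3 amastigotes, 1 × 10^7 given IV to mice. From day 7 post-infection, dosed orally once daily for 5 days in 0.25% methylcellulose-10% ethanol; reference stibogluconate given SC. Mice killed at day 14 post-infection. Parasite burden counted on liver impression smears against untreated controls. ED50 from linear regression, with 95% confidence limits.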

Pneumocystis carinii [13] = assay: Antimicrobial activity against Pneumocystis carinii infected BALB/c mouse at 5 mg/kg/day, po after 21 days administered 4 weeks postinfection by Giemsa staining method; type: functional, organism-based; in short: as §4
Plasmodium berghei [14] = assay: Antimalarial activity against Plasmodium berghei KBG-173 infected in Swiss(CD-1) mouse assessed as mean survival time at 4 mg/kg/day, po treated for 3 days; type: functional; in short: as §2
Plasmodium berghei [15] = assay: Antimalarial activity against Plasmodium berghei KBG-173 infected in Swiss(CD-1) mouse assessed as survival at 0.25 mg/kg/day, po treated for 3 days measured on day 34; type: functional, organism-based; in short: as §2
Pneumocystis carinii [16] = assay: Antimicrobial activity against Pneumocystis carinii infected BALB/c mouse at 1 mg/kg/day, po after 21 days administered 4 weeks postinfection by Giemsa staining method; type: functional, organism-based; in short: as §4
Pneumocystis carinii [17] = assay: Antimicrobial activity against Pneumocystis carinii infected BALB/c mouse at 0.25 mg/kg/day, po after 21 days administered 4 weeks postinfection by methenamine silver nitrate staining method; type: functional, organism-based; in short: as §4
Plasmodium berghei [18] = assay: Antimalarial activity Plasmodium berghei KBG-173 infected in Swiss(CD-1) mouse assessed as survival at 2 mg/kg, po pretreated 2 days before infection measured on day 30; type: functional, organism-based; set-up: dose 2 mg/kg; in short: as §3
Plasmodium berghei [19] = assay: Antimalarial activity Plasmodium berghei KBG-173 infected in Swiss(CD-1) mouse assessed as mean survival time at 2 mg/kg, po treated 2 day postinfection; type: functional; in short: as §3
Pneumocystis carinii [20] = assay: Antimicrobial activity against Pneumocystis carinii infected BALB/c mouse at 5 mg/kg/day, po after 21 days administered 4 weeks postinfection by methenamine silver nitrate staining method; type: functional, organism-based; in short: as §4
Plasmodium berghei [21] = assay: Antimalarial activity Plasmodium berghei KBG-173 infected in Swiss(CD-1) mouse assessed as survival at 2 mg/kg, po treated at day of infection measured on day 30; type: functional, organism-based; set-up: dose 2 mg/kg; in short: as §3
Canis familiaris [22] = assay: Toxicity in Beagle dog assessed as increase in methemoglobin level at 1.91 mg/kg/day, po; type: organism-based, Canis lupus familiaris; set-up: route oral; settings: in vivo; in short: as §1
Plasmodium berghei [23] = assay: Antimalarial activity Plasmodium berghei KBG-173 infected in Swiss(CD-1) mouse assessed as mean survival time at 2 mg/kg, po treated 1 day postinfection; type: functional; in short: as §3
Plasmodium berghei [24] = assay: Antimalarial activity Plasmodium berghei KBG-173 infected in Swiss(CD-1) mouse assessed as survival at 2 mg/kg, po treated 2 day postinfection measured on day 30; type: functional, organism-based; set-up: dose 2 mg/kg; in short: as §3
Leishmania donovani [25] = assay: Antileishmanial activity against Leishmania donovani HU3 infected in mouse assessed as inhibition of parasites in liver at 10 mg/kg/day, po treated for 5 days administered 7 days postinfection measured after 14 days post-infection; type: functional; in short: as §5
Plasmodium berghei [26] = assay: Antimalarial activity against Plasmodium berghei KBG-173 infected in Swiss(CD-1) mouse assessed as survival at 4 mg/kg/day, po treated for 3 days measured on day 34; type: functional, organism-based; in short: as §2
Plasmodium berghei [27] = assay: Antimalarial activity against Plasmodium berghei KBG-173 infected in Swiss(CD-1) mouse assessed as parasitemia at 1 mg/kg/day, po treated for 3 days measured on day 6
Leishmania donovani [28] = assay: Antileishmanial activity against Leishmania donovani HU3 infected in mouse assessed as inhibition of parasites in liver at 5 mg/kg/day, po treated for 5 days administered 7 days postinfection measured after 14 days post-infection; type: functional; in short: as §5
Plasmodium berghei [29] = assay: Antimalarial activity Plasmodium berghei KBG-173 infected in Swiss(CD-1) mouse assessed as survival at 2 mg/kg, po treated 1 day postinfection measured on day 30; type: functional, organism-based; set-up: dose 2 mg/kg; in short: as §3
Plasmodium berghei [30] = assay: Antimalarial activity Plasmodium berghei KBG-173 infected in Swiss(CD-1) mouse assessed as mean survival time at 2 mg/kg, po treated at day of infection; type: functional; in short: as §3
Pneumocystis carinii [31] = assay: Antimicrobial activity against Pneumocystis carinii infected BALB/c mouse at 1 mg/kg/day, po after 21 days administered 4 weeks postinfection by methenamine silver nitrate staining method; type: functional, organism-based; in short: as §4
Mus musculus = assay: Toxicity in Leishmania donovani HU3 infected mouse at 100 mg/kg/day, po treated for 5 days administered 7 days postinfection; type: organism-based; set-up: route oral; settings: in vivo; in short: as §5
Plasmodium berghei [32] = assay: Antimalarial activity Plasmodium berghei KBG-173 infected in Swiss(CD-1) mouse assessed as mean survival time at 2 mg/kg, po pretreated 3 days before infection; type: functional; in short: as §3
Plasmodium berghei [33] = assay: Antimalarial activity against Plasmodium berghei KBG-173 infected in Swiss(CD-1) mouse assessed as survival at 1 mg/kg/day, po treated for 3 days measured on day 34; type: functional, organism-based; in short: as §2

COc1cc(N[C@@H](C)CCCN)c2nccc(C)c2c1Oc1ccc(Cl)c(Cl)c1.O=C(O)CCC(=O)O
Activity (Canis familiaris [1]): Toxic | Activity (Canis familiaris [2]): Toxic | ΔMST (Plasmodium berghei [3]): 0.6 days | Activity (Plasmodium berghei [4]): 28.2% | MST (Plasmodium berghei [5]): 0 days | Activity (Canis familiaris [6]): Toxic | MST (Plasmodium berghei [7]): 6 days | Activity (Plasmodium berghei [8]): 1.1% | MST (Plasmodium berghei [9]): 0 days | Activity (Plasmodium berghei [10]): Active | Activity (Pneumocystis carinii [11]): Active | inhibition in vivo at 0.4 mg/kg/day (Leishmania donovani [12]): 41.2% | Activity (Pneumocystis carinii [13]): Active | MST (Plasmodium berghei [14]): 11 days | Activity (Plasmodium berghei [15]): Active | Activity (Pneumocystis carinii [16]): Active | Activity (Pneumocystis carinii [17]): Active | Activity (Plasmodium berghei [18]): Active | MST (Plasmodium berghei [19]): 1.2 days | Activity (Pneumocystis carinii [20]): Active | Activity (Plasmodium berghei [21]): Active | Activity (Canis familiaris [22]): Toxic | MST (Plasmodium berghei [23]): 0 days | Activity (Plasmodium berghei [24]): Active | inhibition in vivo at 10 mg/kg/day (Leishmania donovani [25]): 99.6% | Activity (Plasmodium berghei [26]): Active | Activity (Plasmodium berghei [27]): 27.4% | inhibition in vivo at 5 mg/kg/day (Leishmania donovani [28]): 65% | Activity (Plasmodium berghei [29]): Active | MST (Plasmodium berghei [30]): 3.4 days | Activity (Pneumocystis carinii [31]): Active | Activity (Mus musculus): Toxic | MST (Plasmodium berghei [32]): 0 days | Activity (Plasmodium berghei [33]): Active
